# Laboratory results reported in ChEMBL document CHEMBL5058577, “EUbOPEN Chemogenomics Library 2 (Multiplex)” (2022).
# System: Fibroblast
# Assay: Multiplex assay against human fibroblast
# Type: toxicity, cell-based
# Method in brief: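 Cells stained live at seeding with Hoechst33342, BioTracker Green Microtubule Cytoskeleton Dye, MitoTracker Red and Annexin V Alexa Fluor 680 were imaged on a CQ1 microscope at 37°C and 5% CO2 after compound addition. Their classification by CellPathfinder machine-learning gating ran from Hoechst high-intensity objects versus normal cells, to healthy, pyknosed or fragmented nuclei among normal cells, to mitotic or apoptotic among pyknosed cells. Tubulin, mitochondrial-mass and membrane-permeability phenotypes are per cents of healthy-nucleus cells.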
# [1] = 12 h, 1 µM, compound concentration 1 uM, replicate 1
# [2] = 12 h, 1 µM, compound concentration 1 uM, replicate 2
# [3] = 12 h, 10 µM, compound concentration 10 uM, replicate 1
# [4] = 12 h, 10 µM, compound concentration 10 uM, replicate 2
# [5] = 24 h, 1 µM, compound concentration 1 uM, replicate 1
# [6] = 24 h, 1 µM, compound concentration 1 uM, replicate 2
# [7] = 24 h, 10 µM, compound concentration 10 uM, replicate 1
# [8] = 24 h, 10 µM, compound concentration 10 uM, replicate 2
# [9] = 48 h, 1 µM, compound concentration 1 uM, replicate 1
# [10] = 48 h, 1 µM, compound concentration 1 uM, replicate 2
# [11] = 48 h, 10 µM, compound concentration 10 uM, replicate 1
# [12] = 48 h, 10 µM, compound concentration 10 uM, replicate 2
compound,measurement,setting,value
COc1cc(OC2CCN(C(C)=O)CC2)ccc1C(=O)N1CCC(N2C(=O)OCc3ccccc32)CC1,Population Apoptotic (%),[1],41%
same,Population Fragmented Nuclei (%),[1],12%
same,Population Healthy Nuclei (%),[1],64%
same,Population Hoechst High Intensity Objects (%),[1],5%
same,Population Membrane Permeable-Phenotype (%),[1],2%
same,Population Mitochondria Different-Phenotype (%),[1],5%
same,Population Mitotic Cells (%),[1],58%
same,Population Normal (%),[1],94%
same,Population Pyknosed Nuclei (%),[1],22%
same,Population Tubulin-Different-Phenotype (%),[1],32%
same,Total Cell Count,[1],157
same,Population Apoptotic (%),[2],40%
same,Population Fragmented Nuclei (%),[2],29%
same,Population Healthy Nuclei (%),[2],52%
same,Population Hoechst High Intensity Objects (%),[2],3%
same,Population Membrane Permeable-Phenotype (%),[2],0%
same,Population Mitochondria Different-Phenotype (%),[2],3%
same,Population Mitotic Cells (%),[2],59%
same,Population Normal (%),[2],96%
same,Population Pyknosed Nuclei (%),[2],17%
same,Population Tubulin-Different-Phenotype (%),[2],34%
same,Total Cell Count,[2],159
same,Population Apoptotic (%),[3],52%
same,Population Fragmented Nuclei (%),[3],10%
same,Population Healthy Nuclei (%),[3],73%
same,Population Hoechst High Intensity Objects (%),[3],3%
same,Population Membrane Permeable-Phenotype (%),[3],0%
same,Population Mitochondria Different-Phenotype (%),[3],6%
same,Population Mitotic Cells (%),[3],48%
same,Population Normal (%),[3],96%
same,Population Pyknosed Nuclei (%),[3],16%
same,Population Tubulin-Different-Phenotype (%),[3],54%
same,Total Cell Count,[3],161
same,Population Apoptotic (%),[4],37%
same,Population Fragmented Nuclei (%),[4],32%
same,Population Healthy Nuclei (%),[4],40%
same,Population Hoechst High Intensity Objects (%),[4],6%
same,Population Membrane Permeable-Phenotype (%),[4],2%
same,Population Mitochondria Different-Phenotype (%),[4],10%
same,Population Mitotic Cells (%),[4],62%
same,Population Normal (%),[4],93%
same,Population Pyknosed Nuclei (%),[4],28%
same,Population Tubulin-Different-Phenotype (%),[4],56%
same,Total Cell Count,[4],134
same,Population Apoptotic (%),[5],63%
same,Population Fragmented Nuclei (%),[5],19%
same,Population Healthy Nuclei (%),[5],63%
same,Population Hoechst High Intensity Objects (%),[5],1%
same,Population Membrane Permeable-Phenotype (%),[5],0%
same,Population Mitochondria Different-Phenotype (%),[5],4%
same,Population Mitotic Cells (%),[5],36%
same,Population Normal (%),[5],98%
same,Population Pyknosed Nuclei (%),[5],17%
same,Population Tubulin-Different-Phenotype (%),[5],32%
same,Total Cell Count,[5],170
same,Population Apoptotic (%),[6],48%
same,Population Fragmented Nuclei (%),[6],28%
same,Population Healthy Nuclei (%),[6],51%
same,Population Membrane Permeable-Phenotype (%),[6],5%
same,Population Mitochondria Different-Phenotype (%),[6],3%
same,Population Mitotic Cells (%),[6],51%
same,Population Pyknosed Nuclei (%),[6],19%
same,Population Tubulin-Different-Phenotype (%),[6],31%
same,Total Cell Count,[6],155
same,Population Apoptotic (%),[7],36%
same,Population Fragmented Nuclei (%),[7],13%
same,Population Healthy Nuclei (%),[7],74%
same,Population Hoechst High Intensity Objects (%),[7],7%
same,Population Membrane Permeable-Phenotype (%),[7],1%
same,Population Mitochondria Different-Phenotype (%),[7],7%
same,Population Mitotic Cells (%),[7],63%
same,Population Normal (%),[7],92%
same,Population Pyknosed Nuclei (%),[7],11%
same,Population Tubulin-Different-Phenotype (%),[7],39%
same,Total Cell Count,[7],172
same,Population Apoptotic (%),[8],43%
same,Population Fragmented Nuclei (%),[8],34%
same,Population Healthy Nuclei (%),[8],48%
same,Population Membrane Permeable-Phenotype (%),[8],3%
same,Population Mitochondria Different-Phenotype (%),[8],10%
same,Population Mitotic Cells (%),[8],56%
same,Population Pyknosed Nuclei (%),[8],17%
same,Population Tubulin-Different-Phenotype (%),[8],70%
same,Total Cell Count,[8],145
same,Population Apoptotic (%),[9],40%
same,Population Fragmented Nuclei (%),[9],14%
same,Population Healthy Nuclei (%),[9],70%
same,Population Hoechst High Intensity Objects (%),[9],7%
same,Population Membrane Permeable-Phenotype (%),[9],0%
same,Population Mitochondria Different-Phenotype (%),[9],5%
same,Population Mitotic Cells (%),[9],59%
same,Population Normal (%),[9],92%
same,Population Pyknosed Nuclei (%),[9],14%
same,Population Tubulin-Different-Phenotype (%),[9],35%
same,Total Cell Count,[9],160
same,Population Apoptotic (%),[10],58%
same,Population Fragmented Nuclei (%),[10],32%
same,Population Healthy Nuclei (%),[10],52%
same,Population Hoechst High Intensity Objects (%),[10],3%
same,Population Membrane Permeable-Phenotype (%),[10],4%
same,Population Mitochondria Different-Phenotype (%),[10],4%
same,Population Mitotic Cells (%),[10],41%
same,Population Normal (%),[10],96%
same,Population Pyknosed Nuclei (%),[10],15%
same,Population Tubulin-Different-Phenotype (%),[10],43%
same,Total Cell Count,[10],163
same,Population Apoptotic (%),[11],57%
same,Population Fragmented Nuclei (%),[11],10%
same,Population Healthy Nuclei (%),[11],79%
same,Population Hoechst High Intensity Objects (%),[11],5%
same,Population Membrane Permeable-Phenotype (%),[11],0%
same,Population Mitochondria Different-Phenotype (%),[11],13%
same,Population Mitotic Cells (%),[11],42%
same,Population Normal (%),[11],94%
same,Population Pyknosed Nuclei (%),[11],9%
same,Population Tubulin-Different-Phenotype (%),[11],51%
same,Total Cell Count,[11],155
same,Population Apoptotic (%),[12],56%
same,Population Fragmented Nuclei (%),[12],36%
same,Population Healthy Nuclei (%),[12],51%
same,Population Hoechst High Intensity Objects (%),[12],3%
same,Population Membrane Permeable-Phenotype (%),[12],3%
same,Population Mitochondria Different-Phenotype (%),[12],10%
same,Population Mitotic Cells (%),[12],43%
same,Population Normal (%),[12],96%
same,Population Pyknosed Nuclei (%),[12],12%
same,Population Tubulin-Different-Phenotype (%),[12],69%
same,Total Cell Count,[12],134
